Experimental data: ChEMBL document CHEMBL1149480, “Discovery of a novel series of inhibitors of human cytomegalovirus primase” (Bioorg Med Chem Lett, 2006)
Active and inactive are the calls of the source. The rule behind the calls is not given here.

Legend:
[1] = test system: Human immunodeficiency virus; experiment: Antiviral activity against HIV; assay type: functional, organism-based
Murid betaherpesvirus 2 = experiment: Antiviral activity against rat CMV; assay type: functional, organism-based
Murid betaherpesvirus 1 = experiment: Antiviral activity against mouse CMV; assay type: functional, organism-based
HFF [2] = experiment: Antiviral activity against human CMV by luciferase reporter gene assay in HFF cells; assay type: functional, cell-based
How it was run: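 HFF cells (10^4/well) were rested 2 h, then infected with rhCMVLuc at MOI 1 pfu/cell. Inoculum was removed after 1 h and drug added (0.005–5 µM or 0.05–50 µM) for 48 h at 37 °C. Luciferase was read with Mg(OAc)2, 30 mM Tricine pH 7.8 and 200 µM EDTA. IC50 is 50% inhibition of hCMV DNA replication.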

Caviid betaherpesvirus 2 = experiment: Antiviral activity against guinea pig CMV; assay type: functional, organism-based
Human alphaherpesvirus 1 = experiment: Antiviral activity against HSV; assay type: functional, organism-based
Human betaherpesvirus 6 = experiment: Antiviral activity against HHV6; assay type: functional, organism-based
[3] = Ratio of antiviral activity against human CMV to rhesus CMV; assay type: functional, Cercopithecine herpesvirus 8
Human gammaherpesvirus 4 = experiment: Antiviral activity against EBV; assay type: functional, organism-based
Human betaherpesvirus 5 [4] = experiment: Inhibition of human CMV growth by viral yield assay; assay type: functional
How it was run: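 Viral yield: once CPE appeared, well supernatants were serially diluted 1:2 sixteen times and used to infect fresh HFF cells (10^4/well). Inoculum was removed after 1 h; cells were incubated 5–7 days until CPE. Yield was quantified and IC99.9 taken as the drug concentration giving 99.9% inhibition of replication.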

Jurkat = experiment: Cytotoxicity against human Jurkat cells; assay type: functional, cell-based
How it was run: (§1)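 HFF or Jurkat cells were seeded and compound added 3 h later. Alamar blue staining at 0, 24, 48 and 72 h, then a further 3 h incubation, with fluorescence read-out. IC50 is the concentration inhibiting cell growth by 50%.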

HFF [5] = experiment: Cytotoxicity against HFF cells; assay type: functional, cell-based; conditions: Homo sapiens; how it was run: as §1
Human betaherpesvirus 5 [6] = experiment: Inhibition of human CMV growth by plaque reduction assay; assay type: functional
How it was run: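 Plaques counted after 10-day incubation of 10^5 cells infected with 1000 pfu of wild-type, clinical-isolate or resistant virus; IC99.9 is the drug amount inhibiting plaque formation by 99.9%.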

HFF [7] = experiment: Antiviral activity against human CMV by dot blot assay in HFF cells; assay type: functional, cell-based
How it was run: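 Dot blot DNA replication readout. HFF cells were seeded at 2 × 10^4 cells/well and infected with rhCMVLuc, clinical isolates or wild-type virus, then incubated 72 h with drug. Cells were lysed in 0.4 N NaOH, 0.5 M EDTA, applied to membrane by microfiltration and UV-crosslinked. DNA was hybridized to a hCMV-specific 32P probe and detected by phosphorimaging.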

[8] = test system: DNA primase UL70 (Human cytomegalovirus); experiment: Binding affinity to human CMV UL70 primase by immunoprecipitation assay; conditions: Human betaherpesvirus 5; tested as the 3H-labelled form

SMILES | Activity [1] | Activity (Murid betaherpesvirus 2) | Activity (Murid betaherpesvirus 1) | IC50 (HFF [2]) | Activity (Caviid betaherpesvirus 2) | Activity (Human alphaherpesvirus 1) | Activity (Human betaherpesvirus 6) | Selectivity ratio [3] | Activity (Human gammaherpesvirus 4) | further results
Cc1nccn1-c1nc(N(C)Cc2ccccc2)nc2c1S(=O)(=O)CC2 | inactive | inactive | inactive | > 30000 nM | inactive | inactive | inactive | >=10 | inactive | 
CCc1nccn1-c1nc(N(C)Cc2ccccc2)nc(C)c1[N+](=O)[O-] | inactive | inactive | inactive | 190 nM | inactive | inactive | inactive | >=10 | inactive | 
Cc1nc(NC2CCc3ccccc32)nc(-n2ccnc2C)c1[N+](=O)[O-] (stereo not given) | inactive | inactive | inactive |  | inactive | inactive | inactive | >=10 | inactive | IC100 (Human betaherpesvirus 5 [4]): 0.1 µM; IC50 (Jurkat): 100000 nM; IC50 (HFF [5]): > 100000 nM; IC100 (Human betaherpesvirus 5 [6]): 0.5 µM; IC50 (HFF [7]): 53 nM
Cc1nc(N2CCC(C)CC2)nc(-n2ccnc2C)c1[N+](=O)[O-] | inactive | inactive | inactive |  | inactive | inactive | inactive | >=10 | inactive | IC50 (HFF [7]): 300 nM
Cc1nc(N(C)Cc2ccccc2)nc(-n2ccnc2)c1[N+](=O)[O-] | inactive | inactive | inactive | 20 nM | inactive | inactive | inactive | >=10 | inactive | 
Cc1nc(N(C)Cc2ccccc2)nc(-n2c(C)nc3ccccc32)c1[N+](=O)[O-] | inactive | inactive | inactive | > 30000 nM | inactive | inactive | inactive | >=10 | inactive | 
Cc1nccn1-c1nc(N(C)Cc2ccccc2)nc(C(C)C)c1[N+](=O)[O-] | inactive | inactive | inactive | 3000 nM | inactive | inactive | inactive | >=10 | inactive | 
Cc1nc(N(C)Cc2ccccc2)nc(-n2ccnc2C(C)C)c1[N+](=O)[O-] | inactive | inactive | inactive | 770 nM | inactive | inactive | inactive | >=10 | inactive | 
Nc1ccn(C[C@@H](CO)OCP(=O)(O)O)c(=O)n1.O.O [CIDOFOVIR] |  |  |  |  |  |  |  |  |  | IC100 (Human betaherpesvirus 5 [4]): 1 µM; IC50 (Jurkat): 100000 nM; IC50 (HFF [5]): > 100000 nM; IC100 (Human betaherpesvirus 5 [6]): 2.5 µM
Cc1nc(N(C)Cc2ccccc2)nc(-n2ccnc2-c2ccccc2)c1[N+](=O)[O-] | inactive | inactive | inactive | 5000 nM | inactive | inactive | inactive | >=10 | inactive | 
Cc1nccn1-c1nc(N(C)Cc2ccccc2)nc(Cl)c1[N+](=O)[O-] | inactive | inactive | inactive | > 30000 nM | inactive | inactive | inactive | >=10 | inactive | 
Cc1nc(N(C)Cc2ccccc2)nc(-n2ccnc2C)n1 | inactive | inactive | inactive | > 30000 nM | inactive | inactive | inactive | >=10 | inactive | 
CCCCN(C)c1nc(C)c([N+](=O)[O-])c(-n2ccnc2C)n1 | inactive | inactive | inactive |  | inactive | inactive | inactive | >=10 | inactive | IC50 (HFF [7]): 300 nM
Nc1nc2c(ncn2COC(CO)CO)c(=O)[nH]1 [GANCICLOVIR] |  |  |  |  |  |  |  |  |  | IC100 (Human betaherpesvirus 5 [4]): 5 µM; IC50 (Jurkat): > 100000 nM; IC50 (HFF [5]): > 100000 nM; IC100 (Human betaherpesvirus 5 [6]): 10 µM
CCc1nc(N(C)Cc2ccccc2)nc(-n2ccnc2C)c1[N+](=O)[O-] | inactive | inactive | inactive | 170 nM | inactive | inactive | inactive | >=10 | inactive | Activity ([1]; tested as the 3H-labelled form): inactive; Activity (Murid betaherpesvirus 2; tested as the 3H-labelled form): inactive; Activity (Murid betaherpesvirus 1; tested as the 3H-labelled form): inactive; Activity (Caviid betaherpesvirus 2; tested as the 3H-labelled form): inactive; Activity (Human alphaherpesvirus 1; tested as the 3H-labelled form): inactive; Activity (Human betaherpesvirus 6; tested as the 3H-labelled form): inactive; Activity [8]: Active; Activity (Human gammaherpesvirus 4; tested as the 3H-labelled form): inactive
Cc1nc(N(C)Cc2ccccc2)nc(-n2ccnc2C)c1C#N | inactive | inactive | inactive | > 30000 nM | inactive | inactive | inactive | >=10 | inactive | 
Cc1nc(N(C)c2ccccc2)nc(-n2ccnc2C)c1[N+](=O)[O-] | inactive | inactive | inactive | 550 nM | inactive | inactive | inactive | >=10 | inactive | IC100 (Human betaherpesvirus 5 [4]): 2 µM; IC50 (Jurkat): 80000 nM; IC50 (HFF [5]): 100000 nM; IC100 (Human betaherpesvirus 5 [6]): 2.5 µM; IC50 (HFF [7]): 300 nM
Cc1nc(N(C)Cc2ccccc2)nc(-n2ccnc2C)c1[N+](=O)[O-] | inactive | inactive | inactive | 39 nM | inactive | inactive | inactive | >=10 | inactive | IC100 (Human betaherpesvirus 5 [4]): 0.2 µM; IC50 (Jurkat): 25000 nM; IC50 (HFF [5]): > 100000 nM; IC100 (Human betaherpesvirus 5 [6]): 0.5 µM; IC50 (HFF [7]): 61 nM
[3H]CC([3H])c1nc(N(C)Cc2ccccc2)nc(-n2ccnc2C)c1[N+](=O)[O-] (stereo not given) |  |  |  |  |  |  |  | >=10 |  | 
Cc1cn(-c2nc(N(C)Cc3ccccc3)nc(C)c2[N+](=O)[O-])cn1 | inactive | inactive | inactive | 10000 nM | inactive | inactive | inactive | >=10 | inactive | 
CCOc1nc(C)c([N+](=O)[O-])c(-n2ccnc2C)n1 | inactive | inactive | inactive |  | inactive | inactive | inactive | >=10 | inactive | IC50 (HFF [7]): 670 nM
Cc1nccn1-c1nc(N(C)Cc2ccccc2)ncc1[N+](=O)[O-] | inactive | inactive | inactive | 3000 nM | inactive | inactive | inactive | >=10 | inactive | 
Cc1cc(-n2ccnc2C)nc(N(C)Cc2ccccc2)n1 | inactive | inactive | inactive | > 30000 nM | inactive | inactive | inactive | >=10 | inactive | 
Cc1nccn1-c1nc(N(C)Cc2ccccc2)nc(CCN(C)C)c1[N+](=O)[O-] | inactive | inactive | inactive | 6000 nM | inactive | inactive | inactive | >=10 | inactive | 
